A selection follows.
PGC1a acetyl up: compounds raising PGC1a acetylation signal, primary screen, PGC1a modulator project, cell-based, U2OS, AlphaScreen, signal-increasing mode; overnight; activation, % at 15.6 µM; 350,000 compounds, 0.21% hits; AID 651723, 2012;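 active means every replicate reaching activation of at least 50%, whatever the mean replicate activation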;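 further: hits raise the AlphaScreen acetylation signal above neutral controls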
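System: Flag-PGC1a/GCN5 U2OS cells | Quantity: 7000 cells/well | Times: Overnight compound treatment, 37 °C | Measured by: AlphaScreen proximity luminescence, anti-acetyl-lysine antibody | Dosing: One concentration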
Active calls of the source: *.

SMILES	PGC1a acetyl up
CC1(C)OC(C)(C)/C(=C\c2ccc(OCC(N)=O)cc2)C1=O	-46
CCCOc1ccccc1C1C(C(=O)OC)=CN(C(C)C)C=C1C(=O)OC	-92
CC(C)(C)NCCC(O)c1cc(C(F)(F)F)nc2c(C(F)(F)F)cccc12 (stereo unspecified)	70*
NC(Cc1ccccc1)c1csc(NC(=O)Nc2ccccc2Oc2ccccc2)n1 (stereo unspecified)	71*
O=C(OCc1ccccc1)N1CCC2CC1c1cc(-c3ccc(F)cc3)ccc12 (stereo unspecified)	-63
COc1ccc(F)cc1CN1CCN(CC(=O)N2CCc3ccccc32)CC1	-44
O=C(Nc1ccc(C(F)(F)F)cc1)N1C[C@@H]2N[C@H](C1)C2c1ccc(-c2ccccc2)cc1 (stereo partly specified)	-43
Cc1cc(/C=C2\C(=N)N3N=C(C(C)C)SC3=NC2=O)c(C)n1Cc1ccccc1	-49
Cc1cccc2cc(CN(Cc3nnnn3Cc3ccco3)C3CCCC3)c3nnnn3c12	55*
CN(C)CCOc1ccc2c(c1)C(=O)C(=Cc1ncc([N+](=O)[O-])n1C)C2	-93
Cc1nn(CCCC(=O)O)c(C)c1[N+](=O)[O-]	-42
COc1ccc(NC(=O)N[C@@H]2CC[C@H](CCn3cc(-c4ccccc4F)nn3)O[C@@H]2CO)cc1	-48
COc1ccc(S(=O)(=O)N2CCOCC2)cc1NC(=O)CCNC(=O)c1ccc([N+](=O)[O-])cc1	419*
O=C(COC(=O)c1ccccc1C(=O)c1ccc(Cl)c([N+](=O)[O-])c1)NC1CC1	94*
COc1cc(CNC(=O)c2cc(-c3cc(C)cc(F)c3)n[nH]2)cc(OC)c1	-45
CN(c1cccc(NS(=O)(=O)c2cccs2)c1)S(C)(=O)=O	-51
O=S1(=O)CC=C(CSC(=S)NC2CCS(=O)(=O)C2)C1 (stereo unspecified)	-47
C[C@@H]1CN([C@H](C)CO)S(=O)(=O)c2ccc(C#CC3CCCC3)cc2O[C@H]1CN(C)C	52*
CCSc1nnc(NC(=O)CSC2=NCCS2)s1	-94
NC(=O)COC(=O)CC(NC(N)=O)c1ccc(Cl)cc1 (stereo unspecified)	-107
C[C@H]1CN([C@@H](C)CO)S(=O)(=O)c2ccc(C#CC3CCCCC3)cc2O[C@@H]1CN(C)Cc1cccnc1	-64
Cc1ccc(Cn2ncc(Cl)c(Cl)c2=O)cc1	112*
CC(C)CC#Cc1ccc2c(c1)O[C@H](CN(C)Cc1ccccc1)[C@H](C)CN([C@@H](C)CO)S2(=O)=O	-48
CCC(C)C(NC(=O)C1CCC(C)CC1)C(=O)NCc1cccnc1 (stereo unspecified)	55*
CC(C)C12CN3CC(C(C)C)(CN(C1)C3c1ccc3c(c1)OCO3)C2=O (stereo unspecified)	80*
SMILES	PGC1a acetyl up
Cc1ccc(S(=O)(=O)N(C)C[C@@H]2Oc3cc(C#Cc4ccncc4)ccc3S(=O)(=O)N([C@H](C)CO)C[C@H]2C)cc1	-42
C[C@H](CO)N1C[C@H](C)[C@@H](CN(C)C(=O)Nc2ccc(F)cc2)Oc2ncc(C#CC3CC3)cc2C1=O	-47
CCn1c2ccccc2c2cc(/C=N/n3c(-c4cc(C)[nH]n4)n[nH]c3=S)ccc21	-40
CCc1ccc(N/C(SCc2ccccc2C)=C(/C#N)C(=O)NCc2ccco2)cc1	84*
Cc1cccc(C)c1OC1(c2ccccc2)OC(=O)c2ccccc21 (stereo unspecified)	72*
O=C(NCC[C@@H]1CC[C@H](NS(=O)(=O)Cc2ccccc2)[C@H](CO)O1)C1CCC1	-61
Cc1nnc(NC(=O)CSc2ncc(-c3ccccc3)[nH]2)s1	-88
Cc1ccc(C)c(NC(=O)c2nnn(Cc3ccccc3)c2N)c1	-47
COc1ccc(C(=O)C(CN2CCCC2)c2ccccc2)cc1 (stereo unspecified)	167*
C/C=C/Cn1c(SCc2ccc(Cl)cc2)nc2c1c(=O)[nH]c(=O)n2C	-50
Cc1ccc(N)cc1S(=O)(=O)N(C)C	-46
CCC(=O)Nc1nnc(SCCOC)s1	-3
CC(C)CC(NC(=O)c1ccc(Cl)cc1)C(=O)OCC(=O)c1ccc2c(c1)NC(=O)CO2 (stereo unspecified)	-57
O=C(COc1ccc(Cl)cc1Cl)NCCCN1CCOCC1	-41
CC(C)CC#Cc1ccc2c(c1)O[C@H](CN(C)Cc1ccccc1)[C@@H](C)CN([C@H](C)CO)S2(=O)=O	-52
CN(NC(=O)c1ccccc1)C1=NS(=O)(=O)c2ccccc21	-40
CCCCCSc1nnc(C)c(=O)[nH]1	-91
COc1ccc(/C=C/c2cc(-c3ccc(C)cc3)o[n+]2C)cc1	121*
C/C(=C\C(=O)N1CCc2ccccc21)C(=O)O	60*
CCOc1ccccc1C(=O)NCCCCCC(=O)O	-42
CC(C)Oc1ccc2nnnn2n1	-49
CCOC(=O)c1c(C)n(C)c2cc(Br)c(O)c(O)c12	-47
COc1ccc(-c2cn[nH]c2-c2ccc(O)cc2O)cc1	-42
CN(C)CCNC(=O)c1cccc2c(-c3ccc(F)c(F)c3)coc12	78*
O=C(CC(Nc1ccc(F)cc1)C(=O)O)c1ccccc1 (stereo unspecified)	76*
SMILES	PGC1a acetyl up
COc1ccc(C#Cc2cnc3c(c2)C(=O)N([C@H](C)CO)C[C@H](C)[C@H](CN(C)S(=O)(=O)c2cccs2)O3)cc1OC	61*
CNC[C@H]1Oc2ncc(C#CC3CCCCC3)cc2C(=O)N([C@H](C)CO)C[C@H]1C	-41
COc1ccc(N2C(=O)CC2(/C=C/c2ccccc2OC)C(=O)NC2CCCC2)cc1 (stereo unspecified)	-45
Cc1ccc(S(=O)(=O)/N=C2/C=C(Sc3ncn[nH]3)C(=O)c3ccccc32)cc1	-77
COC(c1ccccc1)c1nnc(CCC(=O)N(C)C(C2CC2)C2CC2)o1 (stereo unspecified)	-42
S=c1[nH]nc(-c2ccco2)n1/N=C/C(Cl)=C/c1ccccc1	65*
CCC1(CC)Cc2ccccc2-c2nc(CN(C)C)[nH]c(=O)c21	53*
CCOc1cc(C)c(S(=O)(=O)N2CCCC2)cc1C	61*
COc1ccccc1-c1ccc(C2[C@@H]3CN(Cc4cccc(F)c4)C[C@H]2N3)cc1 (stereo partly specified)	72*
CCOC(=O)c1ccc(N2C(=O)CC(N3CCC(O)(c4ccc(Br)cc4)CC3)C2=O)cc1 (stereo unspecified)	-47
Cc1[nH]nc2ncc(C(=O)c3ccccc3O)cc12	-45
Cc1ccc(O)c(NC(=O)c2ccc3c(c2)C(=O)N(CC(C)C)C3=O)c1	-44
CSCC(O)Cn1[nH]c(=O)c2cc(Cl)c(Cl)cc2c1=O (stereo unspecified)	-84
CCn1c(=N)n(CC(=O)c2ccc(OC)c(OC)c2)c2ccccc21	-46
COCCSc1ccccc1C(=O)Nc1cc(C)on1	-51
Cn1c(SC2=CS(=O)(=O)c3ccccc32)nc2ccccc21	260*
O=S(=O)(c1ccc(Cl)cc1)c1snnc1-c1ccccc1	-42
